Measured values collected from several papers.
Each line is one published result; the experiments were not run side by side. pIC50: −log10 of the molar value.
Cell line: Vero
Effect on: cell growth or viability

With `COc1cc(NC(=O)C2=C(C)NC(C)=C(C(=O)Nc3cc(OC)c(Cl)cc3OC)C2c2cccc(Cl)c2)c(OC)cc1Cl` the pIC50 was 4.55 (MTT).
`Cc1nnc(-c2ccc(NC(=O)Cn3c(=O)c4cc(I)ccc4n(Cc4ccccc4)c3=O)cc2)o1` gave a pIC50 of 4.34.
`S=c1nc(-c2ccc(Nc3nnc(-c4ccc(Cl)cc4)c4ccccc34)cc2)cc(-c2ccccc2)[nH]1` gave a pIC50 of 5.39.
With `C=CC(=O)Nc1cc(Nc2nccc(-c3cn(C)c4ccccc34)n2)c(OC)cc1N(C)CCN(C)C` the pIC50 was 3.74 (MTT; 72 h).
The pIC50 of `COc1cc(NC(=O)C2=C(C)NC(C)=C(C(=O)Nc3cc(OC)c(Cl)cc3OC)C2c2ccc(Cl)cc2)c(OC)cc1Cl` is reported as 4.56 (MTT).
With `S=c1nc(-c2ccc(Nc3nnc(-c4ccc(Cl)cc4)c4ccccc34)cc2)cc(-c2ccc(Cl)cc2)[nH]1` the pIC50 was 5.50.
For `COC(=O)c1ccc(NC(=O)Cn2c(=O)c3cc(I)ccc3n(Cc3ccccc3)c2=O)cc1`, the pIC50 was 4.30.
`CS(=O)(=O)CCNCc1ccc(-c2ccc3ncnc(Nc4ccc(OCc5cccc(F)c5)c(Cl)c4)c3c2)o1` gave a pIC50 of 4.76 (MTT).
`Oc1ccc(C2CC(c3ccc(Nc4nnc(-c5ccc(Cl)cc5)c5ccccc45)cc3)=NN2)cc1` (stereo not shown) has a pIC50 of 5.36.
The pIC50 of `Cc1ncc(CN2CCc3ccccc3C2)c2cc(C(=O)c3ccc4c(c3)OCCO4)oc12` is reported as 3.74 (MTT; 72 h).
With `COc1ccc(NC(=O)C2=C(C)NC(C)=C(C(=O)Nc3cc(OC)c(Cl)cc3OC)C2c2ccc(O)cc2)c(OC)c1` (stereo not shown) the pIC50 was 4.22 (MTT).
`Clc1ccc(-c2nnc(Nc3ccc(C4=NNC(c5ccccc5)C4)cc3)c3ccccc23)cc1` (stereo not shown) has a pIC50 of 5.32.
With `O=C(Cn1c(=O)c2cc(I)ccc2n(Cc2ccccc2)c1=O)Nc1ccc(-c2nnc(S)o2)cc1` the pIC50 was 4.36.
With `COc1ccc(NC(=O)C2=C(C)NC(C)=C(C(=O)Nc3ccc(OC)cc3OC)C2c2ccco2)c(OC)c1` the pIC50 was 4.29 (MTT).
The pIC50 of `NNC(=O)c1ccc(NC(=O)Cn2c(=O)c3cc(I)ccc3n(Cc3ccccc3)c2=O)cc1` is reported as 4.28.
For `CN(C)C/C=C/C(=O)Nc1cc2c(Nc3ccc(F)c(Cl)c3)ncnc2cc1O[C@H]1CCOC1`, the pIC50 was 3.96 (MTT; 72 h).
`COc1ccc(C2CC(c3ccc(Nc4nnc(-c5ccc(Cl)cc5)c5ccccc45)cc3)=NN2)cc1` (stereo not shown) gave a pIC50 of 5.49.
The pIC50 of `COc1ccc(NC(=O)C2=C(C)NC(C)=C(C(=O)Nc3ccc(OC)cc3OC)C2c2ccc(Cl)cc2)c(OC)c1` is reported as 4.12 (MTT).
The pIC50 of `Cc1ccc2c(-c3cc4c(CN5CCN(Cc6ccccn6)CC5)cnc(C)c4o3)cc(=O)oc2c1` is reported as 4.22 (MTT; 72 h).
